Each block holds one molecule with its values, some of them ahead of it.
How the values were obtained:
Rattus norvegicus [1] = experiment: Mean aortic base line blood pressure in conscious renal 2-kidney/1-clip goldblatt hypertensive rat at a dose 30 mg/kg administered orally; type: functional, Artery; conditions: route oral
Rattus norvegicus [2] = experiment: Maximum change in mean aortic blood pressure in conscious renal 2-kidney/1-clip goldblatt hypertensive rat at a dose 30 mg/kg administered orally at 8h; 3 animals tested; type: functional, Artery; conditions: route oral
How it was run: (§1)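 Male Sprague–Dawley rats made hypertensive at 4 weeks old by silver clip (0.2-mm gap) on left renal artery, contralateral kidney intact; 4–8 weeks development, cannulated (280–320 g), only mean aortic pressure >160 mmHg used. Oral dosing; 1-min running-average aortic pressure and heart rate logged every 30 min; maximum change from base line, mean ± SEM.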

Rattus norvegicus [3] = experiment: Maximum change in mean aortic blood pressure in conscious renal 2-kidney/1-clip goldblatt hypertensive rat at a dose 1.0 mg/kg administered orally at 8h; 4 animals tested; type: functional, Artery; conditions: route oral
How it was run: (§2)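 Male Sprague–Dawley rats, 4 weeks old, given a silver clip (0.2-mm gap) on the left renal artery with the other kidney intact. Hypertension developed over 4–8 weeks, then rats (280–320 g) were aortic-cannulated; only those with mean pressure >160 mmHg were used. Oral dosing. One-minute running averages were logged every 30 min. Results are mean ± 1 SEM, from 3–5 rats.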

Rattus norvegicus [4] = experiment: Mean aortic base line blood pressure in conscious renal 2-kidney/1-clip goldblatt hypertensive rat at a dose 0.3 mg/kg administered orally; type: functional, Artery; conditions: route oral
Rattus norvegicus [5] = experiment: Mean aortic base line blood pressure in conscious renal 2-kidney/1-clip goldblatt hypertensive rat at a dose 1.0 mg/kg administered orally; type: functional, Artery; conditions: route oral; how it was run: as §2
Rattus norvegicus [6] = experiment: Mean aortic base line blood pressure in conscious renal 2-kidney/1-clip goldblatt hypertensive rat at a dose 3.0 mg/kg administered orally; type: functional, Artery; conditions: route oral
Rattus norvegicus [7] = experiment: Mean aortic base line blood pressure in conscious renal 2-kidney/1-clip goldblatt hypertensive rat at a dose 10 mg/kg administered orally; type: functional, Artery; conditions: route oral; how it was run: as §2
Rattus norvegicus [8] = experiment: Maximum change in mean aortic blood pressure in conscious renal 2-kidney/1-clip goldblatt hypertensive rat at a dose 3 mg/kg administered orally at 5h; 4 animals tested; type: functional, Artery; conditions: route oral; how it was run: as §2
Rattus norvegicus [9] = experiment: Maximum change in mean aortic blood pressure in conscious renal 2-kidney/1-clip goldblatt hypertensive rat at a dose 0.3 mg/kg administered orally at 5h; 4 animals tested; type: functional, Artery; conditions: route oral; how it was run: as §2
Rattus norvegicus [10] = experiment: Maximum change in mean aortic blood pressure in conscious renal 2-kidney/1-clip goldblatt hypertensive rat at a dose 10 mg/kg administered orally at 4 hr; 4 animals tested; type: functional, Artery; conditions: route oral; how it was run: as §2
Rattus norvegicus [11] = experiment: Maximum change in mean aortic blood pressure in conscious renal 2-kidney/1-clip goldblatt hypertensive rat at a dose 30 mg/kg administered orally at 5h; 4 animals tested; type: functional, Artery; conditions: route oral; how it was run: as §2
[12] = molecular target: T1, Angiotensin-converting enzyme (Rattus norvegicus, UniProt P47820); experiment: Inhibition of rat Angiotensin I converting enzyme (ACE), using Hip-Gly-Gly as synthetic substrate.
T1 sequence (P47820 whole entry): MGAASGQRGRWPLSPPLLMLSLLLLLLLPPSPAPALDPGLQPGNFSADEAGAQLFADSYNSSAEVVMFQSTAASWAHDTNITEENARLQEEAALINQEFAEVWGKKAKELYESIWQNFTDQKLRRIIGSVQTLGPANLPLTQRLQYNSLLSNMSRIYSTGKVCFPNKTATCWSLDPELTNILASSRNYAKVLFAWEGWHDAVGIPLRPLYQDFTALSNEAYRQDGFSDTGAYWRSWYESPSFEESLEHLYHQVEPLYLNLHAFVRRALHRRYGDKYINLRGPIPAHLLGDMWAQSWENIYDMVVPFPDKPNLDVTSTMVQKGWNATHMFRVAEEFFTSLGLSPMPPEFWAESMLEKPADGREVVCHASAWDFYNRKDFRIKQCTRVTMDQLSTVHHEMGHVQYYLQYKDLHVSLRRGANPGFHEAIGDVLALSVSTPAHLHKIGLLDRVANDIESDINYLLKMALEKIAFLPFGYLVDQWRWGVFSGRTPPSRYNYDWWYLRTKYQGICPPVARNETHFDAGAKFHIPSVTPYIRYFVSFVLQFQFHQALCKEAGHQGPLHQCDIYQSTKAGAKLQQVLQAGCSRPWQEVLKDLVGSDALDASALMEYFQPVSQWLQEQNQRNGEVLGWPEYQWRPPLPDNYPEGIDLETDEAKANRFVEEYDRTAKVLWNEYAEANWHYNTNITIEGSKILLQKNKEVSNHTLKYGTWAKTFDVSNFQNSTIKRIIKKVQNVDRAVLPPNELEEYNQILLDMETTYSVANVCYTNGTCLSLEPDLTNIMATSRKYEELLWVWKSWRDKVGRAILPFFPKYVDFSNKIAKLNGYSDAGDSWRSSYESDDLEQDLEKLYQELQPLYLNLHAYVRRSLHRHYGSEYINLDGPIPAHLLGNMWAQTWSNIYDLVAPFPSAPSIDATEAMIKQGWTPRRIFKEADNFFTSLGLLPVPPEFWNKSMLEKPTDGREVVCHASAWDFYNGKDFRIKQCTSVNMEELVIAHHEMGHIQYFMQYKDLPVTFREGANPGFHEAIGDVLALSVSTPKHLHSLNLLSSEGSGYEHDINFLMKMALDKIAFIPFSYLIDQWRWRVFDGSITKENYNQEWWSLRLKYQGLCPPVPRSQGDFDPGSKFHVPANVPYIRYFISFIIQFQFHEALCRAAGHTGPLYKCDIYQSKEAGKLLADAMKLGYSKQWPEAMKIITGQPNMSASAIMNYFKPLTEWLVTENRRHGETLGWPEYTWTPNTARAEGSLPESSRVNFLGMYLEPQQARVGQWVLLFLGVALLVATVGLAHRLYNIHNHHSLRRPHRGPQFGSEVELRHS
How it was run: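 Radioassay of converting-enzyme activity with Hip-Gly-Gly as substrate; compounds dissolved at 2–5 mg/mL in Me2SO, then diluted to test concentrations in pH 8 buffer (0.05 M Hepes, 0.1 M NaCl, 0.6 M Na2SO4).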

Rattus norvegicus [13] = experiment: Mean aortic base line blood pressure in conscious renal 2-kidney/1-clip goldblatt hypertensive rat at a dose 3 mg/kg administered orally; type: functional, Artery; conditions: route oral; how it was run: as §2
Rattus norvegicus [14] = experiment: Maximum change in mean aortic blood pressure in conscious renal 2-kidney/1-clip goldblatt hypertensive rat at a dose 3 mg/kg administered orally at 6 h; 4 animals tested; type: functional, Artery; conditions: route oral
Rattus norvegicus [15] = experiment: Maximum change in mean aortic blood pressure in conscious renal 2-kidney/1-clip goldblatt hypertensive rat at a dose 30 mg/kg administered orally at 6 h; 3 animals tested; type: functional, Artery; conditions: route oral; how it was run: as §1
Rattus norvegicus [16] = experiment: Maximum change in mean aortic blood pressure in conscious renal 2-kidney/1-clip goldblatt hypertensive rat at a dose 3.0 mg/kg administered orally at 5h; 4 animals tested; type: functional, Artery; conditions: route oral; how it was run: as §2
Rattus norvegicus [17] = experiment: Maximum change in mean aortic blood pressure in conscious renal 2-kidney/1-clip goldblatt hypertensive rat at a dose 1.0 mg/kg administered orally at 5h; 4 animals tested; type: functional, Artery; conditions: route oral; how it was run: as §2
Rattus norvegicus [18] = experiment: Maximum change in mean aortic blood pressure in conscious renal 2-kidney/1-clip goldblatt hypertensive rat at a dose 0.3 mg/kg administered orally at 8h; 4 animals tested; type: functional, Artery; conditions: route oral; how it was run: as §2
Rattus norvegicus [19] = experiment: Maximum change in mean aortic blood pressure in conscious renal 2-kidney/1-clip goldblatt hypertensive rat at a dose 30 mg/kg administered orally at 10h; 4 animals tested; type: functional, Artery; conditions: route oral; how it was run: as §2
Rattus norvegicus [20] = experiment: Mean aortic base line blood pressure in conscious renal 2-kidney/1-clip goldblatt hypertensive rat at a dose 0.1 mg/kg administered orally; type: functional, Artery; conditions: route oral; how it was run: as §2
Rattus norvegicus [21] = experiment: Maximum change in mean aortic blood pressure in conscious renal 2-kidney/1-clip goldblatt hypertensive rat at a dose 30 mg/kg administered orally at 6 h; 4 animals tested; type: functional, Artery; conditions: route oral

SMILES: C1CCC(NC2CCCCC2)CC1.O=C(O)C1C2CCCCC2C(=O)N1C(=O)CCS (centres undefined)
Mean aortic blood pressure (Rattus norvegicus [1]): 205 mmHg | Mean aortic blood pressure (Rattus norvegicus [2]): -57 mmHg

SMILES: CCOC(=O)[C@H](CCc1ccccc1)N[C@@H](C)C(=O)N1CCC[C@H]1C(=O)O
Mean aortic blood pressure (Rattus norvegicus [3]): -24 mmHg | Mean aortic blood pressure (Rattus norvegicus [4]): 201 mmHg | Mean aortic blood pressure (Rattus norvegicus [5]): 175 mmHg | Mean aortic blood pressure (Rattus norvegicus [6]): 200 mmHg | Mean aortic blood pressure (Rattus norvegicus [7]): 199 mmHg | Mean aortic blood pressure (Rattus norvegicus [8]): -56 mmHg | Mean aortic blood pressure (Rattus norvegicus [9]): -39 mmHg | Mean aortic blood pressure (Rattus norvegicus [10]): -56 mmHg

SMILES: C[C@H](N[C@@H](CCc1ccccc1)C(=O)O)C(=O)N1[C@H](C(=O)O)C[C@@H]2CCCC[C@@H]21
Mean aortic blood pressure (Rattus norvegicus [11]): -104 mmHg | Mean aortic blood pressure (Rattus norvegicus [1]): 198 mmHg

SMILES: CC(CS)C(=O)N1C(=O)CCC1C(=O)O (centres undefined)
IC50 [12]: 9.3 nM | Mean aortic blood pressure (Rattus norvegicus [1]): 185 mmHg | Mean aortic blood pressure (Rattus norvegicus [2]): -48 mmHg

SMILES: CCOC(=O)C(CCc1ccccc1)NC(C)C(=O)N1[C@H](C(=O)O)C[C@@H]2CCCC[C@@H]21.Cl (stereo in doubt; 17a)
Mean aortic blood pressure (Rattus norvegicus [13]): 199 mmHg | Mean aortic blood pressure (Rattus norvegicus [14]): -87 mmHg

IC50 [12]: 5.2 nM
SMILES: CC(CS)C(=O)N1[C@H](C(=O)O)C[C@@H]2CCCC[C@@H]21 (stereo in doubt; 9f)
Mean aortic blood pressure (Rattus norvegicus [1]; 30 mg/kg): 193 mmHg | Mean aortic blood pressure (Rattus norvegicus [15]): -72 mmHg

SMILES: O=C(O)[C@@H]1C[C@@H]2CCCC[C@@H]2N1C(=O)CCS (stereo in doubt; 8d)
IC50 [12]: 6.4 nM

IC50 [12]: > 100000 nM
SMILES: CCOC(=O)C(CCc1ccccc1)N1C(=O)C2CC3CCCCC3N2C(=O)C1C (centres undefined)

IC50 [12]: 1100 nM
SMILES: CC(CS)C(=O)N1[C@H](C(=O)O)C[C@@H]2CCCC[C@@H]21 (stereo in doubt; 9d)

IC50 [12]: 7.7 nM
SMILES: CC(CS)C(=O)N1[C@H](C(=O)O)C[C@@H]2CCCC[C@@H]21 (stereo in doubt; 9c)
Mean aortic blood pressure (Rattus norvegicus [4]): 185 mmHg | Mean aortic blood pressure (Rattus norvegicus [5]): 178 mmHg | Mean aortic blood pressure (Rattus norvegicus [6]): 190 mmHg | Mean aortic blood pressure (Rattus norvegicus [1]; 30 mg/kg): 197 mmHg | Mean aortic blood pressure (Rattus norvegicus [16]): -81 mmHg | Mean aortic blood pressure (Rattus norvegicus [17]): -72 mmHg | Mean aortic blood pressure (Rattus norvegicus [18]): -19 mmHg | Mean aortic blood pressure (Rattus norvegicus [19]): -115 mmHg | Mean aortic blood pressure (Rattus norvegicus [20]): 184 mmHg

SMILES: O=C(O)[C@@H]1CCC(=O)N1C(=O)CCS
IC50 [12]: 960 nM

SMILES: C1CCC(NC2CCCCC2)CC1.O=C(O)C1C2CCCCC2CN1C(=O)CCS (centres undefined)
Mean aortic blood pressure (Rattus norvegicus [1]): 184 mmHg | Mean aortic blood pressure (Rattus norvegicus [15]): -76 mmHg

SMILES: C[C@H](CS)C(=O)N1c2ccccc2C[C@H]1C(=O)O
IC50 [12]: 3.7 nM

SMILES: CC(CS)C(=O)N1CC2CCCCC2C1C(=O)O (centres undefined)
Mean aortic blood pressure (Rattus norvegicus [1]): 152 mmHg | Mean aortic blood pressure (Rattus norvegicus [21]): -50 mmHg
